ChEMBL document CHEMBL1144333, “Dipyridyl amides: potent metabotropic glutamate subtype 5 (mGlu5) receptor antagonists” (Bioorg Med Chem Lett, 2005)

Tests used:
[1] = molecular target: T1, Metabotropic glutamate receptor 5 (Homo sapiens, UniProt P41594); assay: Inhibitory concentration against human recombinant metabotropic glutamate receptor 5 (mGlu5) in Ltk cells determined using fluorescence detection method; type: cell-based
Summary of the method: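 Automated functional Ca2+ flux assay in Ltk cells stably expressing human recombinant mGlu5. Changes in cytosolic Ca2+ were read by fluorescence with the Ca2+-sensitive dye fura-2. IC50 values are means of two to three experiments.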

[2] = molecular target: T1, Metabotropic glutamate receptor 5; assay: Inhibitory concentration against human recombinant metabotropic glutamate receptor 5 (mGlu5) in Ltk cells determined using fluorescence detection method; NA=Not Active; type: cell-based
Summary of the method: (§1)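 Automated functional Ca2+ flux assay in Ltk cells stably expressing human recombinant mGlu5. Changes in cytosolic Ca2+ were read by fluorescence with the Ca2+-sensitive dye fura-2. IC50 values are means of two to three experiments. Compounds were called not active when IC50 > 10 μM.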

[3] = High plasma clearance in rat was determined; type: ADME, organism-based; conditions: read-out: Clp
[4] = Oral bioavailability in rat; LOQ = limit of quantitation; type: ADME, organism-based; conditions: in vivo
[5] = Modest half life in rat was determined; LOQ = limit of quantitation; type: ADME; conditions: in vivo
[6] = molecular target: T1, Metabotropic glutamate receptor 5; assay: Inhibitory concentration against human recombinant metabotropic glutamate receptor 5 (mGlu5) in Ltk cells determined using fluorescence detection method; IA=Inactive; type: cell-based; summary of the method: as §1
[7] = Modest half life in rat was determined; type: ADME; conditions: in vivo
[8] = Low oral bioavailability was determined; type: ADME, organism-based; conditions: rat, in vivo
[9] = High plasma clearance was determined; type: ADME, organism-based; conditions: rat, read-out: Clp
[10] = Modest half life was determined; type: ADME; conditions: rat

T1 sequence (P41594 whole entry): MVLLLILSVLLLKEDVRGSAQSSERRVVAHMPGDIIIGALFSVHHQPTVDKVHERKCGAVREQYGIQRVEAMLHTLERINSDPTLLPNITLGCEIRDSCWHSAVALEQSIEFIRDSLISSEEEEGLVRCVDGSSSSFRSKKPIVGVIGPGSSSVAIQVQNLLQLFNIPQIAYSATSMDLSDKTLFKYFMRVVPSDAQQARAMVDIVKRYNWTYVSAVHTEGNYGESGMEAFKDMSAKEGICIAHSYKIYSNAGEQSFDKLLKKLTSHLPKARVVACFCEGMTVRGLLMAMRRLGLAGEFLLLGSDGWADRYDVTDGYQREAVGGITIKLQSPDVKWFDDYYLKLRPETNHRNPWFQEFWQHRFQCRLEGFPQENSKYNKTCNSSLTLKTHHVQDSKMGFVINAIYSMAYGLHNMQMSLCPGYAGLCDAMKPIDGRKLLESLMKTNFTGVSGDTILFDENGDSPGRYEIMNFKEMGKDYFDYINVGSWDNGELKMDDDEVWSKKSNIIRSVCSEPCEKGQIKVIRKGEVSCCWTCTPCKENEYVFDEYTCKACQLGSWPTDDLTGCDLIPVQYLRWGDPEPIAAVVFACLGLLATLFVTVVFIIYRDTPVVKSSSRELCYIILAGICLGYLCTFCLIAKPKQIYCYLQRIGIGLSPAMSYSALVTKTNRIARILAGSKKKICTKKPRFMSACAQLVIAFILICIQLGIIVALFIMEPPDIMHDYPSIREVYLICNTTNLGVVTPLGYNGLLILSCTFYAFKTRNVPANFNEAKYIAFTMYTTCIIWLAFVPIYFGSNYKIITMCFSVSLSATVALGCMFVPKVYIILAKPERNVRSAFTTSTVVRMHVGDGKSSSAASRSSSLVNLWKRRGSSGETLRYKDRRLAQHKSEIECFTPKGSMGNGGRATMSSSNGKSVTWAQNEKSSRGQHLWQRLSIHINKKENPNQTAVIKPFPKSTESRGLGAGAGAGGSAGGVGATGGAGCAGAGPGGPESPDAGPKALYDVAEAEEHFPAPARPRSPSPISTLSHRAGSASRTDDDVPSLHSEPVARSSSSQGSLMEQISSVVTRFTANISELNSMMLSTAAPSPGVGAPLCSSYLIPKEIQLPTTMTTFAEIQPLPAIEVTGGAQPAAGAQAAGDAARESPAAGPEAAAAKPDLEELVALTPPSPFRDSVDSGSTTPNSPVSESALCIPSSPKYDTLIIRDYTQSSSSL

| Compound | IC50 [1] [nM] | other results |
| --- | --- | --- |
| CN(C)c1nc(N)c(C(=O)Nc2ccccn2)nc1Cl | 134 | – |
| CN(C)c1cnc(C(=O)Nc2ccccn2)c(N)n1 | 5080 | – |
| Cc1cncc(C(=O)Nc2ccccn2)n1 | 165 | – |
| O=C(Nc1ccccn1)c1cncc(Cl)n1 | 254 | – |
| Cc1ccc(O)c(C(=O)Nc2cccc(C)n2)c1 | 105 | – |
| CNc1ncc(Cl)nc1C(=O)Nc1ccccn1 | 145 | – |
| Cc1cccc(NC(=O)c2nc(C)cnc2N)n1 | 8 | – |
| CN(C)c1ncc(Br)nc1C(=O)Nc1ccccn1 | – | IC50 [2]: Not Active |
| Cc1cccc(NC(=O)c2nc(C)ccc2O)n1 | 7 | clearance [3]: > 100 mL/min/kg; F [4]: Limit of quantification; T1/2 [5]: Limit of quantification |
| CC(C)Nc1nc(N)c(C(=O)Nc2ccccn2)nc1Cl | 23 | – |
| Cc1cccc(NC(=O)c2cccc(Br)n2)n1 | 21 | – |
| Cc1cccc(NC(=O)c2nc(C)ccc2N)n1 | 22 | – |
| O=C(Nc1ccccn1)c1cncc(Br)c1 | – | IC50 [6]: Not Active |
| Nc1nc(N)c(C(=O)Nc2ccccn2)nc1Cl | 3800 | – |
| Cc1cccc(NC(=O)c2nc(C)ccc2Nc2cccnc2)n1 | 11 | clearance [3]: 176 mL/min/kg; half-life [7]: 1.25 h |
| Cc1cccc(N(C)C(=O)c2nc(C)cnc2N)n1 | – | IC50 [6]: Not Active |
| Nc1ncc(Br)nc1C(=O)Nc1ccccn1 | 12 | – |
| Cc1cnc(N)c(C(=O)Nc2ccccn2)n1 | 28 | bioavailability [8]: 20%; clearance [9]: 56 mL/min/kg; half-life [10]: 4.4 h |
| Nc1nc(N2CCCCC2)c(Cl)nc1C(=O)Nc1ccccn1 | 103 | – |
| O=C(Nc1ccccn1)c1cccc(Br)c1 | – | IC50 [6]: Not Active |
| Nc1nccnc1C(=O)Nc1ccccn1 | 3540 | – |
| O=C(Nc1ccccn1)c1cnccn1 | – | IC50 [2]: Not Active |
| Nc1ncc(Cl)nc1C(=O)Nc1ccccn1 | 11 | – |
| Cc1cccc(NC(=O)c2nc(Cl)cnc2N)n1 | 5 | – |
| CN(C)c1ncc(C(=O)Nc2ccccn2)nc1Cl | 158 | – |
| Cc1cccc(NC(=O)c2cccc(C)n2)n1 | 32 | – |
